According to ChEMBL document CHEMBL4043273, “Phenotypic Optimization of Urea-Thiophene Carboxamides To Yield Potent, Well Tolerated, and Orally Active Protective Agents against Aminoglycoside-Induced Hearing Loss” (J Med Chem, 2018):
Converted amounts (≈) assume the structure as drawn. The source made the active and inactive calls.

Columns and labels:
Escherichia coli [1] = experiment: Effect on neomycin MIC for Escherichia coli ATCC 25922; format: functional
Rattus norvegicus [2] = experiment: Protection against kanamycin-induced hearing loss at 8 to 32 kHz in Sprague-Dawley rat at 25 mg/kg/day, ip treated for 14 days followed by recovery without treatment for additional 14 days by auditory brain stem response assay; format: functional, organism-based
Escherichia coli [3] = experiment: Effect on neomycin MBC for Escherichia coli ATCC 25922; format: functional
[4] = target: Voltage-gated inwardly rectifying potassium channel KCNH2 (Homo sapiens, UniProt Q12809)
Danio rerio [5] = species on record: Danio rerio; experiment: Protection against neomycin-induced hair cell death in AB zebra fish larvae assessed as increase in hair cell survival preincubated for 1 hr followed by neomycin challenge for 1 hr by DASPEI staining-based epifluorescence dissecting microscopic method; format: functional
[6] = Ratio of IC50 for human ERG expressed in HEK293 cells to HC50 for protection against neomycin-induced hair cell death in AB zebra fish larvae
HepG2 = experiment: Cytotoxicity against human HepG2 cells assessed as decrease in cell growth after 72 hrs by celltiter glo assay; format: cell-based; details: HepG2, 72 h
Rattus norvegicus [7] = experiment: Change in hearing threshold in Fischer 344 rat at 5 to 25 mg/kg/day administered via oral gavage for 12 days; format: ADME, organism-based; details: in vivo, 288 h
Outline: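 Fischer 344 rats given compound alone by oral gavage at 5 or 25 mg/kg/day for 12 days (n=3 per dose), vehicle PEG300:DMA:EtOH:H2O. ABR thresholds measured before dosing and after a 2-week recovery, under isoflurane anaesthesia in a sound-attenuating chamber.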

Rattus norvegicus [8] = experiment: Acute toxicity in rat at 50 mg/kg, iv; format: organism-based; details: in vivo
[9] = (§1) Elimination half life in rat by LC-MS method; format: ADME; details: in vivo, read-out: beta t1/2 (converted)
[10] = Metabolic stability in microsomes (unknown origin); format: ADME, Microsome
Danio rerio [11] = species on record: Danio rerio; experiment: Protection against neomycin-induced hair cell death in AB zebra fish larvae assessed as increase in hair cell survival at 2.8 uM preincubated for 1 hr followed by neomycin challenge for 1 hr by DASPEI staining-based epifluorescence dissecting microscopic method relative to control; format: functional
Outline: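 AB larvae raised at 28.5°C in embryo medium and tested at 5-7 dpf, ten fish per basket. Pretreatment with compound for 1 h at 1.56–25 µM (halved further if the lowest dose protected), then compound plus 200 µM neomycin for 1 h. After rinsing, 0.05% DASPEI stain for 15 min and MS222 anaesthesia. Ten neuromasts per fish scored 0–2 under epifluorescence, normalised to untreated fish as % survival; HC50 linearly interpolated.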

[12] = Protein binding in plasma; details: read-out: PPB (converted)
Cytochrome P450 2D6 = Cytochrome P450 2D6 (Homo sapiens, UniProt P10635); experiment: Inhibition of CYP2D6 (unknown origin); format: ADME
[13] = Drug metabolism assessed as air oxidation; format: physicochemical
Cytochrome P450 2C9 = Cytochrome P450 2C9 (Homo sapiens, UniProt P11712); experiment: Inhibition of CYP2C9 (unknown origin); format: ADME
[14] = (§2) Protein binding in human plasma; format: ADME, cell-free; details: read-out: PPB
[15] = (§3) Oral bioavailability in rat at 25 mg/kg; format: ADME, organism-based; details: in vivo
[16] = Permeability across MDCK cells expressing MDR1; format: ADME, cell-based, Canis lupus familiaris; details: dog, read-out: permeability
[17] = Aqueous solubility of compound at pH 7.4; format: physicochemical
[18] = (§4) Protein binding in rat plasma; format: ADME, cell-free; details: read-out: PPB
Cytochrome P450 2C19 = Cytochrome P450 2C19 (Homo sapiens, UniProt P33261); experiment: Inhibition of CYP2C19 (unknown origin); format: ADME
Cytochrome P450 3A4 = Cytochrome P450 3A4 (Homo sapiens, UniProt P08684); experiment: Inhibition of CYP3A4 (unknown origin); format: ADME
Rattus norvegicus [19] = species on record: Rattus norvegicus; experiment: as §1; format: ADME; details: in vivo
Plasma [20] = experiment: as §2; format: ADME, cell-free
Rattus norvegicus [21] = experiment: as §3; format: ADME, organism-based; details: in vivo
Plasma [22] = experiment: as §4; format: ADME, cell-free
Pseudomonas aeruginosa [23] = experiment: Effect on amikacin MIC for aminoglycoside-resistant Pseudomonas aeruginosa 6322; format: functional
Pseudomonas aeruginosa [24] = experiment: Effect on tobramycin MIC for Pseudomonas aeruginosa 103 ATCC 27853; format: functional
Pseudomonas aeruginosa [25] = experiment: Effect on tobramycin MIC for aminoglycoside-resistant Pseudomonas aeruginosa 6322; format: functional
Pseudomonas aeruginosa [26] = experiment: Effect on neomycin MIC for Pseudomonas aeruginosa 6160; format: functional
Pseudomonas aeruginosa [27] = experiment: Effect on kanamycin MIC for Pseudomonas aeruginosa 6325; format: functional
[28] = tested on: Mycobacterium tuberculosis; experiment: Effect on amikacin-induced antibacterial activity against Mycobacterium tuberculosis in mouse pulmonary tuberculosis model; format: functional
Pseudomonas aeruginosa [29] = experiment: Effect on kanamycin MIC for Pseudomonas aeruginosa 103 ATCC 27853; format: functional
Pseudomonas aeruginosa [30] = experiment: Effect on neomycin MIC for Pseudomonas aeruginosa 6471; format: functional
[31] = tested on: Mycobacterium tuberculosis; experiment: Effect on moxifloxacin-induced antibacterial activity against Mycobacterium tuberculosis in mouse pulmonary tuberculosis model; format: functional
Pseudomonas aeruginosa [32] = experiment: Effect on kanamycin MIC for aminoglycoside-resistant Pseudomonas aeruginosa 6322; format: functional
Pseudomonas aeruginosa [33] = experiment: Effect on amikacin MIC for Pseudomonas aeruginosa 6160; format: functional
Pseudomonas aeruginosa [34] = experiment: Effect on amikacin MIC for Pseudomonas aeruginosa 6325; format: functional
Pseudomonas aeruginosa [35] = experiment: Effect on tobramycin MIC for Pseudomonas aeruginosa 6160; format: functional
Rattus norvegicus [36] = experiment: Protection against amikacin-induced hair cell death in Fischer 344 rat corti at 5 mg/kg/day administered via oral gavage for 12 days followed by recovery without treatment for additional 14 days by immunohistochemical method; format: functional, organism-based
Outline: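 Rats given amikacin 320 mg/kg/day s.c. plus compound 5 mg/kg p.o. daily for 12 days; saline s.c. controls. Cochleae fixed in 4% paraformaldehyde and dissected. Organ of Corti immunostained for myosin 7A (hair cells), Sox2 (supporting-cell nuclei) and neurofilament (neuronal processes). Basal turn imaged by confocal microscopy.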

Pseudomonas aeruginosa [37] = experiment: Effect on tobramycin MIC for Pseudomonas aeruginosa 6471; format: functional
Pseudomonas aeruginosa [38] = experiment: Effect on neomycin MIC for Pseudomonas aeruginosa 6325; format: functional
Pseudomonas aeruginosa [39] = experiment: Effect on kanamycin MIC for Pseudomonas aeruginosa 6471; format: functional
[40] = tested on: Mycobacterium tuberculosis; experiment: Effect on amikacin MIC for Mycobacterium tuberculosis H37Rv at 1 to 10 uM; format: functional
Rattus norvegicus [41] = experiment: Protection against amikacin-induced hearing loss at 2 to 32 kHz in Fischer 344 rat at 5 mg/kg/day administered via oral gavage for 12 days followed by recovery without treatment for additional 14 days by auditory brain stem response assay; format: functional, organism-based
Outline: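 Male Fischer 344 rats had ABR thresholds measured 1–2 weeks before treatment and 2 weeks after it, under isoflurane, on a heating pad near 37°C, in a sound-attenuating chamber. Amikacin 320 mg/kg/day s.c. for 12 days, with compound 5 mg/kg/day by oral gavage in PEG300:DMA:EtOH:H2O. Groups: amikacin alone or amikacin plus compound.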

Pseudomonas aeruginosa [42] = experiment: Effect on neomycin MIC for Pseudomonas aeruginosa 103 ATCC 27853; format: functional
Pseudomonas aeruginosa [43] = experiment: Effect on amikacin MIC for Pseudomonas aeruginosa 6471; format: functional
Pseudomonas aeruginosa [44] = experiment: Effect on neomycin MIC for aminoglycoside-resistant Pseudomonas aeruginosa 6322; format: functional
Pseudomonas aeruginosa [45] = experiment: Effect on tobramycin MIC for Pseudomonas aeruginosa 6325; format: functional
Pseudomonas aeruginosa [46] = experiment: Effect on amikacin MIC for Pseudomonas aeruginosa 103 ATCC 27853; format: functional
Pseudomonas aeruginosa [47] = experiment: Effect on kanamycin MIC for Pseudomonas aeruginosa 6160; format: functional
[48] = tested on: Mycobacterium tuberculosis; experiment: Effect on kanamycin-induced antibacterial activity against Mycobacterium tuberculosis in mouse pulmonary tuberculosis model; format: functional
[49] = aqueous medium, read-out: solubility

Sequence of Voltage-gated inwardly rectifying potassium channel KCNH2 (Q12809 whole entry): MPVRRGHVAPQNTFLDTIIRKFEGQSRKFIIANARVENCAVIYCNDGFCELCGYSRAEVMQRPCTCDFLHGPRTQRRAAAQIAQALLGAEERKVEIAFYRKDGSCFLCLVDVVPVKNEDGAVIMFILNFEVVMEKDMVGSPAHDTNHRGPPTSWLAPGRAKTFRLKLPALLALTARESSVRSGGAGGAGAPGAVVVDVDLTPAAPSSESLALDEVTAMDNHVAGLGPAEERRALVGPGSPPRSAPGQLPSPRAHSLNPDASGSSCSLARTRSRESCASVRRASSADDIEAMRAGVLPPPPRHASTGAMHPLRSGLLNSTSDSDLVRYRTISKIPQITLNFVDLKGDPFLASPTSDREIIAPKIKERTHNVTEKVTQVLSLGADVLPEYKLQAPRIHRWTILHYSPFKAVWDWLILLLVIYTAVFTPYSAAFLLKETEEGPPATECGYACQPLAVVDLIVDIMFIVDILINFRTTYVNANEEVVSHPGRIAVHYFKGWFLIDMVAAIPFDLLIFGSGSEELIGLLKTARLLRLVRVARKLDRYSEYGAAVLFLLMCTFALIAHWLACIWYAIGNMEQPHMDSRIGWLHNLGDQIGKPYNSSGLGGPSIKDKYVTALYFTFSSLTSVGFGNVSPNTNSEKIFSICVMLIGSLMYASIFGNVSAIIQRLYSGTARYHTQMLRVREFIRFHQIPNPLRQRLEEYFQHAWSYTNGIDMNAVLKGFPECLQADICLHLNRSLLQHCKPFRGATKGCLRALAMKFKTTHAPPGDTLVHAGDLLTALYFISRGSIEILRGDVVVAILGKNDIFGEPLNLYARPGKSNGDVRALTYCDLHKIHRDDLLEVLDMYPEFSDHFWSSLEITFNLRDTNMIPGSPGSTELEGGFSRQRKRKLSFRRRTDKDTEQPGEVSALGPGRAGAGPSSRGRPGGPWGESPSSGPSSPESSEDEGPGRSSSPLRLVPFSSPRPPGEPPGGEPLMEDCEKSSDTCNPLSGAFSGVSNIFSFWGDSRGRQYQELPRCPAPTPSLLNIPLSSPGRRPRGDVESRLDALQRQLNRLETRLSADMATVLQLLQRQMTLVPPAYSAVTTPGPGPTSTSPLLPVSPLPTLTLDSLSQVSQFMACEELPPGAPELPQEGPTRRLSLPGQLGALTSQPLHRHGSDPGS
Sequence of Cytochrome P450 2D6 (P10635 whole entry): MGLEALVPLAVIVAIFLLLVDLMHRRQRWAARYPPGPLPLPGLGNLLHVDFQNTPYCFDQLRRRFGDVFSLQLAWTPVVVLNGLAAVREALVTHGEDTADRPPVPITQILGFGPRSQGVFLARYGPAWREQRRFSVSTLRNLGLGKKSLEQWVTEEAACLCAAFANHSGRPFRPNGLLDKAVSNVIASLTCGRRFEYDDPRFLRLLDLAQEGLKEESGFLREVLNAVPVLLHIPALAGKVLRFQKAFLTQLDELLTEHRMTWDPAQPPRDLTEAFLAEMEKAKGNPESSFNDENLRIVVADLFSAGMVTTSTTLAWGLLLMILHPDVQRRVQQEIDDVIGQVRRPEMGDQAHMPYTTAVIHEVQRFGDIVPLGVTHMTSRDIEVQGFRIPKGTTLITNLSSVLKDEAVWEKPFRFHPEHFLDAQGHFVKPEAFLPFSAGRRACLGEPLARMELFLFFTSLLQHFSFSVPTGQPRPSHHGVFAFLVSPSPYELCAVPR
Sequence of Cytochrome P450 2C9 (P11712 whole entry): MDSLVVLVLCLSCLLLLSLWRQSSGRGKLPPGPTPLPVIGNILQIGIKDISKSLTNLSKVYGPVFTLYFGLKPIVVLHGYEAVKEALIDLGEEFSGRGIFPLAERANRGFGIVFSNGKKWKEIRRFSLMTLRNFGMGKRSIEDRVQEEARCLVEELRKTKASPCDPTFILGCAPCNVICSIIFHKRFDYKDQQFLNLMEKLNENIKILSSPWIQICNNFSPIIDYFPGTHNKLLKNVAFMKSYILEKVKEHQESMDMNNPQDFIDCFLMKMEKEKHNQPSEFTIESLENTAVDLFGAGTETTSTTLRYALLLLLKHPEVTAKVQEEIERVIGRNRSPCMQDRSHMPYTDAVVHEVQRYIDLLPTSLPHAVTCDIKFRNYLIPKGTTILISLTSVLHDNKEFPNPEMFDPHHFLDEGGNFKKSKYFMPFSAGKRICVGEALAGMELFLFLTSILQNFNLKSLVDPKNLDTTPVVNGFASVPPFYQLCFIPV
Sequence of Cytochrome P450 2C19 (P33261 whole entry): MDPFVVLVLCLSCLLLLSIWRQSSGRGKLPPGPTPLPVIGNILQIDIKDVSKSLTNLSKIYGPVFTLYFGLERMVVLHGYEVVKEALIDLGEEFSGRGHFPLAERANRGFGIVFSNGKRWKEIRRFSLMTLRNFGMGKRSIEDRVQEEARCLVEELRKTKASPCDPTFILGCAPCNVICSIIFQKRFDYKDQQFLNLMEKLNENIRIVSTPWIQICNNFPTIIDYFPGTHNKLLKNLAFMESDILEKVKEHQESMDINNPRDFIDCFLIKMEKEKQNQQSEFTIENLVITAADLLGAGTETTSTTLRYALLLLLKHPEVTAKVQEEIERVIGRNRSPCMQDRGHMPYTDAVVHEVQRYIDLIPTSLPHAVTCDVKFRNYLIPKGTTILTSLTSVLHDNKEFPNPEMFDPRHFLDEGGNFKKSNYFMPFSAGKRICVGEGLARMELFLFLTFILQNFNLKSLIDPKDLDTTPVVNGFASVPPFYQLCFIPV
Sequence of Cytochrome P450 3A4 (P08684 whole entry): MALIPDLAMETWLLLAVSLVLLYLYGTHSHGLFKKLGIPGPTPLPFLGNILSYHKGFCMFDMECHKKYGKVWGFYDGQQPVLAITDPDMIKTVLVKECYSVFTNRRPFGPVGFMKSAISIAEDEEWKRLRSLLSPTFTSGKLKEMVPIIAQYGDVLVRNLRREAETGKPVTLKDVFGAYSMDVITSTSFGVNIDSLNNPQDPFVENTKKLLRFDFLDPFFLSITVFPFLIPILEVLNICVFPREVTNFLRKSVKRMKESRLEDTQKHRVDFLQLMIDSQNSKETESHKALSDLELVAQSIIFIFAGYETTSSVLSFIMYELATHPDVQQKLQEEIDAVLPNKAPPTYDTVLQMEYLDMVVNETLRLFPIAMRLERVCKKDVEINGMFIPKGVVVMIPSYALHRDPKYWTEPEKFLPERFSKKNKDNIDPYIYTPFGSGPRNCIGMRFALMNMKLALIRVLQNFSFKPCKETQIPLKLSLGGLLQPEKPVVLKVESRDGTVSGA

CCN1CCc2c(sc(NC(=O)Nc3ccc(Cl)cc3)c2C(N)=O)C1 [listing 1 of 2 here]
Activity (Escherichia coli [1]): inactive
Activity (Rattus norvegicus [2]): Active
Activity (Escherichia coli [3]): inactive

NC(=O)c1c(NC(=O)Nc2ccc(Cl)cc2)sc2c1CC[N+]1(CCOCC1)C2
IC50 [4]: 12.4 µM
EC50 (Danio rerio [5]): 1.21 µM

CN1[C@@H]2CC[C@H]1c1c(sc(NC(=O)Nc3ccc(Cl)cc3)c1C(N)=O)C2.Cl
Ratio [6]: 47
IC50 (HepG2): > 300 µM
Activity (Rattus norvegicus [7]): Non-Toxic
Activity (Rattus norvegicus [8]): Non-Toxic
half-life [9]: 7.8 h
Stability [10]: Stable
%max (Danio rerio [11]): 98%
fraction unbound [12]: 0.1
IC50 (Cytochrome P450 2D6): > 100 µM
Drug metabolism [13]: Metabolite_Notdetected
IC50 (Cytochrome P450 2C9): 60 µM
fraction unbound [14]: 0.093 to 0.11
bioavailability [15]: > 50%
Papp [16]: 5.2 ×10⁻⁶ cm/s
solubility [17, 49]: 86 µM
fraction unbound [18]: 0.099 to 0.14
EC50 (Danio rerio [5]): 0.12 µM
IC50 (Cytochrome P450 2C19): 58 µM
IC50 (Cytochrome P450 3A4): 46 µM

CC1(C)Cc2c(sc(NC(=O)Nc3ccc(Cl)cc3)c2C(N)=O)C(C)(C)N1.Cl
Ratio [6]: >24
IC50 (HepG2): > 300 µM
Activity (Rattus norvegicus [8]): Non-Toxic
beta t1/2 (Rattus norvegicus [19]): 6.2 h
inhibition (INH) (Cytochrome P450 2D6; human): Not Active
Drug metabolism [13]: Metabolite_Notdetected
inhibition (INH) (Cytochrome P450 2C9; human): Not Active
PPB (Plasma [20]): 96.5%
F (Rattus norvegicus [21]): 21%
solubility ([17]; buffer): 13 µM
IC50 [4]: > 30 µM
PPB (Plasma [22]): 95.8%
EC50 (Danio rerio [5]): 1.24 µM
inhibition (INH) (Cytochrome P450 2C19; human): Not Active
inhibition (INH) (Cytochrome P450 3A4; human): Not Active

CC1(C)Cc2c(sc(NC(=O)Nc3ccc(Cl)cc3)c2C(N)=O)C(C)(C)N1
solubility ([17]; buffer): 83 µM (≈ 33.8 µg/mL)

CCN1CCc2c(sc(NC(=O)Nc3ccc(Cl)cc3)c2C(N)=O)C1.Cl
IC50 (HepG2): > 300 µM
Activity (Rattus norvegicus [8]): Non-Toxic
beta t1/2 (Rattus norvegicus [19]): 2.1 h
Drug metabolism [13]: Metabolite_Detected
PPB (Plasma [20]): 95.9%
F (Rattus norvegicus [21]): 46%
IC50 [4]: 3.26 µM
PPB (Plasma [22]): 94.1%
EC50 (Danio rerio [5]): 3.12 µM

NC(=O)c1c(NC(=O)Nc2ccc(Cl)cc2)sc2c1CCN(CCCNC(=O)CCc1c[nH]c3ccccc13)C2
Ratio [6]: 201
IC50 (HepG2): 17 µM
Activity (Rattus norvegicus [8]): Non-Toxic
half-life [9]: 7.1 h
Drug metabolism [13]: Metabolite_Detected
fraction unbound [14]: 0.001
bioavailability [15]: > 1%
solubility [17, 49]: 86 µM (≈ 49.8 µg/mL)
IC50 [4]: 20.1 µM
fraction unbound [18]: 0.001
EC50 (Danio rerio [5]): 0.1 µM

NC(=O)c1c(NC(=O)Nc2ccc(Cl)cc2)sc2c1CCN(CC1CC1)C2
EC50 (Danio rerio [5]): 1.22 µM

CCN1CCc2c(sc(NC(=O)Nc3ccc(Cl)cc3)c2C(N)=O)C1 [listing 2 of 2 here]
solubility ([17]; buffer): 85 µM (≈ 32.2 µg/mL)

NC(=O)c1c(NC(=O)Nc2ccc(Cl)cc2)sc2c1CCN(CC1CCCC1)C2
EC50 (Danio rerio [5]): 1.83 µM

CCN1CCc2c(sc(NC(=O)Nc3ccccc3)c2C(N)=O)C1
EC50 (Danio rerio [5]): > 25 µM

CN1[C@@H]2CC[C@H]1c1c(sc(NC(=O)Nc3ccc(Cl)cc3)c1C(N)=O)C2
Activity (Pseudomonas aeruginosa [23]): inactive
Activity (Pseudomonas aeruginosa [24]): inactive
Activity (Pseudomonas aeruginosa [25]): inactive
Activity (Pseudomonas aeruginosa [26]): inactive
Activity (Pseudomonas aeruginosa [27]): inactive
Activity (Escherichia coli [1]): inactive
Activity [28]: inactive
Activity (Pseudomonas aeruginosa [29]): inactive
Activity (Pseudomonas aeruginosa [30]): inactive
Activity [31]: inactive
Activity (Pseudomonas aeruginosa [32]): inactive
Activity (Pseudomonas aeruginosa [33]): inactive
Activity (Pseudomonas aeruginosa [34]): inactive
Activity (Pseudomonas aeruginosa [35]): inactive
Activity (Rattus norvegicus [36]): Active
Activity (Pseudomonas aeruginosa [37]): inactive
Activity (Pseudomonas aeruginosa [38]): inactive
Activity (Pseudomonas aeruginosa [39]): inactive
Activity [40]: inactive
Activity (Rattus norvegicus [41]): Active
Activity (Pseudomonas aeruginosa [42]): inactive
Activity (Pseudomonas aeruginosa [43]): inactive
Activity (Pseudomonas aeruginosa [44]): inactive
Activity (Pseudomonas aeruginosa [45]): inactive
Activity (Pseudomonas aeruginosa [46]): inactive
Activity (Pseudomonas aeruginosa [47]): inactive
Activity (Escherichia coli [3]): inactive
Activity [48]: inactive

C[N+]1(CC2CCCCC2)CCc2c(sc(NC(=O)Nc3ccc(Cl)cc3)c2C(N)=O)C1 (centres undefined)
EC50 (Danio rerio [5]): 0.1 µM

NC(=O)c1c(NC(=O)Nc2ccc(Cl)cc2)sc2c1CCN(CCCNC(=O)CCc1cccc3ccccc13)C2
EC50 (Danio rerio [5]): 0.11 µM
